Where two headings read alike, the source gives them in different places.
Assays:
[1] = 2NN study, cited from earlier work
[2] = healthy volunteers, Phase I studies; cited from earlier work
[3] = for Individual predictions V/F / Population predictions V/F: 1600/100 mg once daily; for Population predictions V/F: typical 70 kg male
[4] = Population pharmacokinetic model fitted to each study site separately; type: in vivo, human; settings: split model, 1600/100 mg once daily; for Population predictions CL/F / Population predictions V/F: typical 70 kg male
Outline: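 UK sampling: pre-dose to 12 h (24 h if once daily). Thailand: pre-dose to 24 h, 10–15 g fat meal. Plasma from heparinized blood was frozen at −70°C and assayed by HPLC-MS/MS or HPLC-UV. Nonlinear mixed-effects modelling used FO estimation; individual estimates were Bayesian post hoc.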

Cc1ccnc2c1NC(=O)c1cccnc1N2C1CC1 [nevirapine]
higher clearance compared with Thai and South African individuals ([1]; South American HIV patients): ~ 11% | higher clearance compared with Thai and South African individuals ([1]; Western HIV patients): ~28%

CC(C)(C)NC(=O)[C@@H]1C[C@@H]2CCCC[C@@H]2CN1C[C@@H](O)[C@H](Cc1ccccc1)NC(=O)[C@H](CC(N)=O)NC(=O)c1ccc2ccccc2n1 [saquinavir]
bioavailability F [2]: 0.039 | observed trough concentrations below target (MEC 0.1 mg/L), number ([3]; both, human, in vivo): 65 | decrease in F ([3]; fasted state compared with standardized meal): ~ 40% | D1 (duration of zero-order input) ([3]; full model): 3.08 h | IIV CL/F ([3]; full model): 41.4% | IIV D1 ([3]; full model): 17.8% | IIV V/F ([3]; full model): 41.6% | IIV lag-time ([3]; full model): 46.8% | IOV CL/F ([3]; full model): 57.3% | IOV V/F ([3]; full model): 37.3% | Lag-time ([3]; full model): 0.57 h | Residual error additive ([3]; full model): 0.26 mg/L | Residual error proportional ([3]; full model): 34.3% | V/F ([3]; full model, 1000/100 mg bid evening dose): 545 L | V/F ([3]; full model, 1000/100 mg bid morning dose): 324 L | V/F ([3]; full model, 1600/100 mg qd): 324 L | V/F ([3]; full model, 1600/100 mg qd Thailand): 379 L | V/F ([3]; full model, 1600/100 mg qd Uganda): 332 L | V/F ([3]; full model, 2000/100 mg qd): 324 L | Individual predictions V/F ([3]; full model, Thailand): 195.4 L | Population predictions V/F ([3]; full model, Thailand): 371.1 L | Individual predictions V/F ([3]; full model, UK): 272.9 L | Population predictions V/F ([3]; full model, UK): 317.2 L | Individual predictions V/F ([3]; full model, Uganda): 521.2 L | Population predictions V/F ([3]; full model, Uganda): 325.1 L | increase in F ([3]; high-fat meal (66 g fat) compared with standardized meal): ~ 80% | Individual predictions CL/F ([4]; Thailand): 22.8 L/h | Individual predictions V/F ([4]; Thailand): 184.1 L | Population predictions CL/F ([4]; Thailand): 26.7 L/h | Population predictions V/F ([4]; Thailand): 245.9 L | Individual predictions CL/F ([4]; UK): 79.4 L/h | Individual predictions V/F ([4]; UK): 278.8 L | Population predictions CL/F ([4]; UK): 89.0 L/h | Population predictions V/F ([4]; UK): 313.5 L | Individual predictions CL/F ([4]; Uganda): 59.0 L/h | Individual predictions V/F ([4]; Uganda): 400.2 L | Population predictions CL/F ([4]; Uganda): 49.8 L/h | Population predictions V/F ([4]; Uganda): 421.0 L
